Screens: PubChem, several laboratories
XiGFP reactiv = reactivates the inactive X chromosome in mouse fibroblasts | XiGFP mouse fibroblasts, % GFP-positive cells imaging, 3 d; cells co-treated with 5-aza-dC sensitizer; scaled so ellipticine positive control = 100% | activation, % at 7.58 µM | hit rate 0.055% among 360,000 | AID 743238;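 active = mean normalized replicate activation at least 10% and every replicate at or above 10%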;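 note: 0% = median of on-plate neutral control wells and 100% = ellipticine 6 µM median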
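System: 68-5-11 XiGFP fibroblast line | Buffer or medium: DMEM containing 5-aza-dC | Compound: Single point | Times: Compounds 3 days, fix/stain 15 min at room temperature | Benchmarks: Positive control ellipticine, 6 µM final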
SR-BI uptake up = enhances SR-BI lipid uptake from DiI-HDL; AID 504775; activation, % at 12.5 µM; hit rate 0.096% among 320,000; CHO ldlA[mSR-BI] cells, DiI-HDL uptake fluorescence, 3 h; 100 = double the neutral-control signal;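 active = mean replicate activation of at least 60% and every replicate at or above 60%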;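 note: 0% = median plate neutral-control signal and 100% = twice that signal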
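system = CHO ldlA[mSR-BI] cells, LDL receptor-null, SR-BI overexpressing | medium = Ham's F12 with 0.5% BSA, HEPES 25 mM, pH 7.4 | probe or stimulus = DiI-HDL 10 µg/mL | compound dosing = single-point compound dose | incubation = compound exposure 3 h, 37 °C | technique = DiI fluorescence, bottom read | read-out = cell-associated DiI fluorescence as measure of HDL uptake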
HGIII-sPLA2 inh = Blocks human group III sPLA2 activity | Q9NZ20 | QFRET BODIPY PC-A2 liposome hydrolysis, fluorescence | inhibition, % at 12.2 µM | hit rate 0.56% among 370,000 | AID 743126;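 active = inhibition above mean plus 3 SD of compounds lying within the high and low control bounds, cut at about 19% in these data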;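 note: 0% = median of test compound wells and 100% = no enzyme DMSO wells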
ARNT-TACC3 inh = disruptors of human ARNT/TACC3 interaction | AlphaScreen His-ARNT PAS-B/GST-TACC3 binding, luminescence; TACC3 fragment carries E629A point mutation | hit rate 0.66% among 390,000 | inhibition, % at 9.99 µM | Q9Y6A5;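 active = mean inhibition of replicates at least 50% and at least half of replicates each reaching 50%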;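 note: 0% = complete ARNT plus TACC3 wells and 100% = ARNT alone without TACC3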
NSD2 inh = inhibitors of human histone methyltransferase NSD2 | O96028 | NSD2 peptide methylation, AlphaScreen, 120 min | inhibition, % at 12.5 µM | hit rate 0.54% among 310,000 | AID 743445; in the data active = inhibition above about 50%
SR-BI DiI inh = blocks mouse SR-BI lipid uptake from DiI-HDL; inhibition, % at 12.5 µM; Q61009; hit rate 0.96% among 320,000; ldlA[mSR-BI] CHO cells, DiI-HDL uptake fluorescence, 3 h;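 active = mean replicate inhibition of at least 70% and a set share of replicates each scoring 70 or more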;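 note: 0% = median of neutral control wells and 100% = median of positive control wells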
hGIII sPLA2 conf = human GIII-sPLA2 inhibition, confirmation. AID 743280. shares compounds with HGIII-sPLA2 inh. hit rate 34% among 2,000. inhibition, % at 12.2 µM. recombinant hGIII-sPLA2, BODIPY PC-A2 QFRET fluorescence;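 active = mean inhibition across triplicates above the hit cutoff set in the earlier primary screen, cut at about 19% in these data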;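 note: 0% = enzyme with DMSO and 100% = DMSO wells lacking enzyme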
535nm interf = 535nm fluorescence interference, HGIII-sPLA2 counter-screen. BODIPY FL product fluorescence interference, QFRET. inhibition, % at 12.2 µM. shares compounds with HGIII-sPLA2 inh. hit rate 8.5% among 2,000;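 active = average inhibition above the solvent-only control mean plus 3 SD, cut at about 6% in these data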;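 note: 0% = DMSO with substrate plus product and 100% = DMSO with substrate alone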
Active calls of the source: *; ? = inconclusive; / = no result shown. In the library only some 2% were active in any assay of this set; here they are far more common.

SMILES	XiGFP reactiv	SR-BI uptake up	HGIII-sPLA2 inh	ARNT-TACC3 inh	NSD2 inh	SR-BI DiI inh	hGIII sPLA2 conf	535nm interf
CCOc1cc(CNc2ncc(-c3ccc(OC)cc3)n2C)ccc1O	/	17.7	20.1*	2.4	-1.1	-17.7	6.5	-16.9
Cc1ccc(C)c(C(C)NC(=O)C2CCCC2)c1 (configuration not stated)	0.0	10.8	13.3	1.2	10.2	-10.8	/	/
CCc1nc2ccc(C(=O)Nc3cc(-c4ccccc4)ccc3OC)cn2c1N(CC)Cc1cccc(Br)c1	-0.1	/	7.9	/	2.0	/	/	/
Cc1c(C(=O)NNC(=S)Nc2cccc(Cl)c2)nnn1-c1ccccc1	0.2	1.4	31.3*	32.7	-1.1	-1.4	34.1*	9.3*
O=[N+]([O-])c1cc(Br)c(Nc2ccccc2)c([N+](=O)[O-])c1	0.6	-0.7	15.5	3.0	14.2	0.7	/	/
NC(=O)Cc1cn(-c2ncc(C(F)(F)F)cc2Cl)c2ccccc12	/	7.3	34.3*	4.6	-3.2	-7.3	13.8	-10.6
Cc1cc(=O)oc2cc(OCC(=O)Nc3ccc(F)cc3F)ccc12	0.0	1.8	2.7	-7.7	-3.4	-1.8	/	/
O=C1CN(c2nc(-c3ccccc3)c3cc(Cl)ccc3n2)c2ccccc2N1	/	0.2	20.6*	-1.1	0.4	-0.2	-8.3	-2.9
COc1cccc(O[C@H]2C=C[C@@H](c3ccccc3)O[C@@H]2CO)c1	/	/	-4.2	/	/	/	/	/
Cc1c(Cl)ccc2sc(NC(=O)CN3C(=O)c4ccccc4C3=O)nc12	0.6	4.6	19.5*	-9.6	/	-4.6	-0.2	-7.7
CC(N=C1NS(=O)(=O)c2ccccc21)C(=O)NCc1ccncc1 (configuration not stated)	0.0	7.4	18.0	-3.5	2.0	-7.4	/	/
COc1ccc(NC(=O)Nc2ccc3c(c2)C(=O)N([C@H](C)CO)C[C@@H](C)[C@H](CN(C)Cc2ccc(Cl)c(Cl)c2)O3)cc1	-1.3	/	/	9.6	/	/	/	/
Cc1ccc2cc(C#N)c(SCC(=O)N3CCCc4ccccc43)nc2c1	-0.2	-7.7	3.3	-0.5	-1.8	7.7	/	/
CC1(C)Oc2ccc3ccc(=O)oc3c2C(/C=N/O)=C1Cl	0.0	?	21.2*	3.6	1.3	-254.0	7.9	-4.8
CC(=O)NS(=O)(=O)c1ccc(NC(=O)c2cccc(S(=O)(=O)N3CCc4ccccc43)c2)cc1	0.0	-4.7	-28.8	-2.9	4.4	4.7	/	/
NNc1nc2c(F)cc(F)cc2s1	0.0	-16.4	20.0*	2.6	-3.2	16.4	19.9*	5.3
CC(=O)C1=C(C)Nc2ncnn2C1c1ccc(F)cc1 (configuration not stated)	0.0	8.1	21.6*	-0.6	1.4	-8.1	10.9	-5.4
O=C(NCc1ccccc1)N1CCNCC1	0.1	-7.9	21.5*	-2.0	-3.7	7.9	1.4	-6.9
CC1(C)CC(=O)C2=C(C1)OC(N)=C(C#N)C2c1cccs1 (configuration not stated)	0.0	26.0	4.5	-2.1	0.3	-26.0	/	/
COCCn1c(N)c(N(Cc2ccccc2)C(=O)C2=COCCO2)c(=O)[nH]c1=O	0.0	-16.7	6.1	-6.6	-2.2	16.7	/	/
CCC(=O)NC(=S)Nc1ccc(OC)cc1OC	0.2	-15.2	21.2*	1.6	0.8	15.2	0.3	-6.7
N#Cc1c(SCC(N)=O)nc2c(c1-c1ccc(O)cc1)CCCC2	/	-0.8	-3.4	-0.6	/	0.8	/	/
COc1ccc(OC(C)C(=O)Nc2ccc([N+](=O)[O-])cc2)cc1 (configuration not stated)	0.2	-4.7	-4.4	2.4	1.4	14.2	/	/
COc1ccc(C2N(C(C)=O)CCN2S(=O)(=O)c2ccc(C)cc2)cc1 (configuration not stated)	0.4	6.7	-6.0	-11.2	16.9	-6.7	/	/
COc1ccc(S(=O)(=O)Nc2cccc3c2O[C@@H](CN(C)Cc2ccc(C(=O)O)cc2)[C@H](C)CN([C@@H](C)CO)C3=O)cc1	-0.1	/	/	/	/	/	/	/
SMILES	XiGFP reactiv	SR-BI uptake up	HGIII-sPLA2 inh	ARNT-TACC3 inh	NSD2 inh	SR-BI DiI inh	hGIII sPLA2 conf	535nm interf
O=c1[nH]c(-c2ccccn2)nc2sc(-c3ccccc3)cc12	7.5	-21.1	7.8	12.4	/	21.1	/	/
COc1ccc(-c2cc(C(=O)N3CCN(c4ccccc4F)CC3)c3ccccc3n2)c(OC)c1	-0.1	-53.2	-3.7	1.2	-0.7	53.2	/	/
O=C(Nc1ccc(C(F)(F)F)cc1)C1(c2ccccc2)CC1	0.2	5.1	25.4*	13.5	7.7	-5.1	4.2	-10.9
CC(C)C(=O)Nc1ccc(C(=O)NNC(=S)NC(=O)c2ccccc2[N+](=O)[O-])cc1	-0.1	-6.3	20.7*	1.5	-16.4	6.3	18.2	-3.7
Cc1cccc(-n2cnc(C(=O)NNC(=S)Nc3ccc(Cl)cc3)c2)n1	0.0	0.0	33.6*	66.7*	11.3	0.0	59.0*	7.9*
CC/C(=C\c1ccc(N(C)C)cc1)c1ccncc1	0.0	1.7	22.6*	10.8	3.5	-1.7	19.6*	-0.4
c1ccc2c(Cn3ccnc3)c[nH]c2c1	/	7.9	-5.8	1.0	1.2	-7.9	/	/
O=S(=O)(NNc1nccc(C(F)(F)F)n1)c1cccc(Cl)c1Cl	0.0	0.3	57.8*	4.6	-2.4	-0.3	84.1*	87.6*
CC(CCC(=O)O)C1CC[C@H]2C3CCC4CC(=O)CCC4(C)[C@H]3CC(=O)C12C (some centres not stated)	0.0	8.8	12.9	-2.3	42.9	-8.8	/	/
O=C(NCc1ccccc1)C1Cc2c(-c3cccc(F)c3)ccnc2O1 (configuration not stated)	0.3	/	8.7	/	-0.6	/	/	/
NC(Cc1ccc(Cl)cc1)c1csc(Nc2cc(Oc3ccccc3)ncn2)n1 (configuration not stated)	-0.1	/	27.1*	/	-2.4	/	20.5*	-12.7
O=C(NNC(=S)NC(=O)c1ccccc1)c1cccc([N+](=O)[O-])c1	0.1	-9.3	24.7*	14.4	1.4	9.3	25.4*	-0.6
CN(c1ccccc1)c1cc(=O)[nH]c(=O)[nH]1	0.0	-9.1	27.5*	7.2	2.0	9.1	-1.1	-3.4
